Measurements taken from ChEMBL document CHEMBL2384929, “Synthesis and biological evaluation of fluoro analogues of antimitotic phenstatin” (Bioorg Med Chem, 2013).

Experiments:
[1] = organism: Ovis aries; test: Inhibition of sheep brain tubulin assembly at 100 uM by DAPI staining-based fluorescence assay
Outline: (§1)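 Tubulin from sheep brain, purified by two assembly–disassembly cycles, at about 2–3 mg/mL in 0.1 M MES, 0.5 mM MgCl2, 1 mM EGTA, 1 mM GTP, pH 6.6. Assembly followed by DAPI fluorescence at 37 °C. Single-point inhibition tested at 100 µM. IC50 is the concentration halving the assembly rate relative to no compound, mean of two experiments, with reference inhibitors run the same day.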

[2] = Inhibition of sheep brain tubulin assembly by DAPI staining-based fluorescence assay; parameters: species or system Ovis aries; outline: as §1
[3] = tested on: SF-539; test: Cytotoxicity against human SF539 cells assessed as growth inhibition after 48 hrs by SRB assay; format: functional; conditions: SF-539, 48 h
Outline: (§2)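 Run in the NCI 60 human tumour cell line panel. Cells exposed for 48 h, growth read by sulforhodamine B. Compounds were first screened at a single 10 µM dose, and those meeting preset threshold inhibition criteria went on to the 5-dose screen. GI50 is the molar concentration giving 50% growth inhibition.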

[4] = tested on: DU-145; test: Cytotoxicity against human DU145 cells assessed as growth inhibition after 48 hrs by SRB assay; format: functional; conditions: DU-145, 48 h; outline: as §2
[5] = tested on: NCI-H460; test: Cytotoxicity against human NCI-H460 cells assessed as growth inhibition after 48 hrs by SRB assay; format: functional; conditions: NCI-H460, 48 h; outline: as §2
[6] = tested on: Hs-578T; test: Cytotoxicity against human Hs578T cells assessed as growth inhibition after 48 hrs by SRB assay; format: functional; outline: as §2
[7] = tested on: M14; test: Cytotoxicity against human M14 cells assessed as growth inhibition after 48 hrs by SRB assay; format: functional; conditions: M14, 48 h; outline: as §2
[8] = tested on: NCI-H522; test: Cytotoxicity against human NCI-H522 cells assessed as growth inhibition after 48 hrs by SRB assay; format: functional; conditions: NCI-H522, 48 h; outline: as §2
[9] = tested on: MDA-MB-435; test: Cytotoxicity against human MDA-MB-435 cells assessed as growth inhibition after 48 hrs by SRB assay; format: functional; conditions: MDA-MB-435, 48 h; outline: as §2
[10] = tested on: HCT-15; test: Cytotoxicity against human HCT15 cells assessed as growth inhibition after 48 hrs by SRB assay; format: functional; conditions: HCT-15, 48 h; outline: as §2
[11] = tested on: BT-549; test: Cytotoxicity against human BT549 cells assessed as growth inhibition after 48 hrs by SRB assay; format: functional; conditions: BT-549, 48 h; outline: as §2
[12] = tested on: SN12C; test: Cytotoxicity against human SN12C cells assessed as growth inhibition after 48 hrs by SRB assay; format: functional; outline: as §2
[13] = tested on: NCI-H23; test: Cytotoxicity against human NCI-H23 cells assessed as growth inhibition after 48 hrs by SRB assay; format: functional; conditions: NCI-H23, 48 h; outline: as §2
[14] = tested on: ACHN; test: Cytotoxicity against human ACHN cells assessed as growth inhibition after 48 hrs by SRB assay; format: functional; outline: as §2
[15] = tested on: OVCAR-3; test: Cytotoxicity against human OVCAR3 cells assessed as growth inhibition after 48 hrs by SRB assay; format: functional; conditions: OVCAR-3, 48 h; outline: as §2
[16] = tested on: KM12; test: Cytotoxicity against human KM12 cells assessed as growth inhibition after 48 hrs by SRB assay; format: functional; conditions: KM12, 48 h; outline: as §2
[17] = tested on: SR; test: Cytotoxicity against human SR cells assessed as growth inhibition after 48 hrs by SRB assay; format: functional; outline: as §2
[18] = tested on: PC-3; test: Cytotoxicity against human PC3 cells assessed as growth inhibition after 48 hrs by SRB assay; format: functional; conditions: PC-3, 48 h; outline: as §2
[19] = tested on: SNB-75; test: Cytotoxicity against human SNB75 cells assessed as growth inhibition after 48 hrs by SRB assay; format: functional; conditions: SNB-75, 48 h; outline: as §2
[20] = tested on: K562; test: Cytotoxicity against human K562 cells assessed as growth inhibition after 48 hrs by SRB assay; format: functional; conditions: K562, 48 h; outline: as §2
[21] = tested on: SF-268; test: Cytotoxicity against human SF268 cells assessed as growth inhibition after 48 hrs by SRB assay; format: functional; conditions: SF-268, 48 h; outline: as §2
[22] = tested on: SK-OV-3; test: Cytotoxicity against human SKOV3 cells assessed as growth inhibition after 48 hrs by SRB assay; format: functional; conditions: SK-OV-3, 48 h; outline: as §2
[23] = tested on: CCRF-CEM; test: Cytotoxicity against human CCRF-CEM cells assessed as growth inhibition after 48 hrs by SRB assay; format: functional; outline: as §2
[24] = tested on: SNB-19; test: Cytotoxicity against human SNB19 cells assessed as growth inhibition after 48 hrs by SRB assay; format: functional; conditions: SNB-19, 48 h; outline: as §2
[25] = tested on: HL-60(TB); test: Cytotoxicity against human HL-60(TB) cells assessed as growth inhibition after 48 hrs by SRB assay; format: functional; conditions: HL-60, 48 h
Outline: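 NCI 60-human-cancer-cell-line screen; only compounds meeting predetermined threshold inhibition criteria in the single-dose test went on to the 5-dose screen. Cells exposed for 48 h and growth read by sulforhodamine B assay. GI50 is the molar concentration giving 50% growth inhibition of tumour cells.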

[26] = tested on: MDA-MB-231; test: Cytotoxicity against human MDA-MB-231 cells assessed as growth inhibition after 48 hrs by SRB assay; format: functional; conditions: MDA-MB-231, 48 h; outline: as §2
[27] = tested on: NCI/ADR-RES; test: Cytotoxicity against human NCI/ADR-RES cells assessed as growth inhibition after 48 hrs by SRB assay; format: functional; outline: as §2
[28] = tested on: Malme-3M; test: Cytotoxicity against human MALME-3M cells assessed as growth inhibition after 48 hrs by SRB assay; format: functional; outline: as §2
[29] = tested on: RXF 393; test: Cytotoxicity against human RXF393 cells assessed as growth inhibition after 48 hrs by SRB assay; format: functional; conditions: RXF 393, 48 h; outline: as §2
[30] = tested on: SW-620; test: Cytotoxicity against human SW620 cells assessed as growth inhibition after 48 hrs by SRB assay; format: functional; conditions: SW-620, 48 h; outline: as §2

Structure (SMILES): COc1ccc(C(=O)c2cc(F)c(F)c(OC)c2F)c(O)c1O
- inhibition [1]: 93%
- IC50 [2]: 29200 nM

Structure (SMILES): C=C(c1ccc(OC)c(O)c1)c1cc(F)c(F)c(OC)c1F
- GI50 [3]: 31 nM
- GI50 [4]: 139 nM
- GI50 [5]: 343 nM
- GI50 [6]: 52 nM
- GI50 [7]: 38 nM
- GI50 [8]: 25 nM
- GI50 [9]: 19 nM
- GI50 [10]: 45 nM
- GI50 [11]: 61 nM
- GI50 [12]: 209 nM
- GI50 [13]: 385 nM
- GI50 [14]: 67 nM
- GI50 [15]: 217 nM
- GI50 [16]: 47 nM
- GI50 [17]: 15 nM
- GI50 [18]: 140 nM
- GI50 [19]: 55 nM
- GI50 [20]: 37 nM
- GI50 [21]: 75 nM
- GI50 [22]: 94 nM
- GI50 [23]: 37 nM
- inhibition [1]: 77%
- GI50 [24]: 67 nM
- GI50 [25]: 23 nM
- GI50 [26]: 94 nM
- GI50 [27]: 38 nM
- GI50 [28]: 44 nM
- IC50 [2]: 42200 nM
- GI50 [29]: 176 nM
- GI50 [30]: 45 nM

Structure (SMILES): COc1ccc(C(=O)c2ccc(OC)c(NC(C)=O)c2OC)cc1F
- inhibition [1]: 3%

Structure (SMILES): C=C(c1cc(OC)c(OC)c(OC)c1)c1cc(OC)c(F)cc1OC
- GI50 [3]: 2160 nM
- GI50 [4]: 2440 nM
- GI50 [5]: 1220 nM
- GI50 [6]: 2190 nM
- GI50 [7]: 547 nM
- GI50 [8]: 601 nM
- GI50 [9]: 260 nM
- GI50 [10]: 666 nM
- GI50 [11]: 4120 nM
- GI50 [12]: 498 nM
- GI50 [13]: 2200 nM
- GI50 [14]: 6540 nM
- GI50 [15]: 521 nM
- GI50 [16]: 568 nM
- GI50 [17]: 455 nM
- GI50 [18]: 2240 nM
- GI50 [19]: 920 nM
- GI50 [20]: 340 nM
- GI50 [21]: 2670 nM
- GI50 [22]: 1050 nM
- GI50 [23]: 1100 nM
- inhibition [1]: 44%
- GI50 [24]: 3300 nM
- GI50 [25]: 273 nM
- GI50 [26]: 945 nM
- GI50 [27]: 375 nM
- GI50 [28]: > 10000 nM
- GI50 [29]: 2160 nM
- GI50 [30]: 587 nM

Structure (SMILES): COc1cc([C@@H]2c3cc4c(cc3C[C@H]3COC(=O)[C@@H]32)OCO4)cc(OC)c1OC [DESOXYPODOPHYLLOTOXIN]
- inhibition [1]: 100%
- IC50 [2]: 1760 nM

Structure (SMILES): COc1cc(C(=O)c2cc(OC)c(OC)c(OC)c2)c(OC)cc1F
- GI50 [3]: 164 nM
- GI50 [4]: 257 nM
- GI50 [5]: 115 nM
- GI50 [6]: 194 nM
- GI50 [7]: 72 nM
- GI50 [8]: 102 nM
- GI50 [9]: 25 nM
- GI50 [10]: 55 nM
- GI50 [11]: 365 nM
- GI50 [12]: 602 nM
- GI50 [13]: 421 nM
- GI50 [14]: 693 nM
- GI50 [15]: 45 nM
- GI50 [16]: 50 nM
- GI50 [17]: 43 nM
- GI50 [18]: 207 nM
- GI50 [19]: 109 nM
- GI50 [20]: 46 nM
- GI50 [21]: 748 nM
- GI50 [22]: 213 nM
- GI50 [23]: 192 nM
- inhibition [1]: 77%
- GI50 [24]: 419 nM
- GI50 [25]: 203 nM
- GI50 [26]: 388 nM
- GI50 [27]: 68 nM
- GI50 [28]: 433 nM
- IC50 [2]: 24000 nM
- GI50 [29]: 144 nM
- GI50 [30]: 63 nM

Structure (SMILES): COc1ccc(C(=O)c2cc(F)c(F)c(OC)c2F)c(OC)c1N
- GI50 [3]: 3590 nM
- GI50 [4]: 3910 nM
- GI50 [5]: 3000 nM
- GI50 [6]: 3780 nM
- GI50 [8]: 752 nM
- GI50 [9]: 407 nM
- GI50 [10]: 2980 nM
- GI50 [11]: 34100 nM
- GI50 [12]: 5810 nM
- GI50 [13]: 30700 nM
- GI50 [14]: 7900 nM
- GI50 [15]: 2090 nM
- GI50 [16]: 890 nM
- GI50 [17]: 961 nM
- GI50 [18]: 10200 nM
- GI50 [19]: 1700 nM
- GI50 [20]: 1830 nM
- GI50 [21]: 6540 nM
- GI50 [22]: 8370 nM
- GI50 [23]: 3350 nM
- inhibition [1]: 89%
- GI50 [24]: 5470 nM
- GI50 [25]: 3690 nM
- GI50 [26]: 8550 nM
- GI50 [27]: 1670 nM
- GI50 [28]: 11500 nM
- IC50 [2]: 29200 nM
- GI50 [29]: 4510 nM
- GI50 [30]: 2840 nM

Structure (SMILES): COc1ccc(C(=O)c2cc(F)c(F)c(OC)c2F)cc1OC(=O)CCl
- inhibition [1]: 46%

Structure (SMILES): COc1ccc(C(=O)c2cc(OC)c(OC)c(OC)c2N)cc1F
- IC50 [2]: 2000 nM

Structure (SMILES): COc1ccc(C(=O)c2cc(F)c(F)c(OC)c2F)cc1O
- GI50 [3]: 2470 nM
- GI50 [4]: 2080 nM
- GI50 [5]: 2230 nM
- GI50 [6]: 1600 nM
- GI50 [7]: 804 nM
- GI50 [8]: 1340 nM
- GI50 [9]: 285 nM
- GI50 [10]: 1760 nM
- GI50 [11]: 3130 nM
- GI50 [12]: 5160 nM
- GI50 [13]: 3750 nM
- GI50 [14]: 6840 nM
- GI50 [15]: 1500 nM
- GI50 [16]: 1030 nM
- GI50 [17]: 969 nM
- GI50 [18]: 3720 nM
- GI50 [19]: 1740 nM
- GI50 [20]: 186 nM
- GI50 [21]: 3850 nM
- GI50 [22]: 2440 nM
- GI50 [23]: 3310 nM
- inhibition [1]: 88%
- GI50 [24]: 4390 nM
- GI50 [25]: 2020 nM
- GI50 [26]: 2090 nM
- GI50 [27]: 789 nM
- GI50 [28]: 9530 nM
- IC50 [2]: 28200 nM
- GI50 [29]: 2470 nM
- GI50 [30]: 703 nM

Structure (SMILES): COc1ccc(C(=O)c2cc(OC)c(OC)c(OC)c2)cc1O [PHENSTATIN]
- GI50 [4]: 34 nM
- GI50 [5]: 6 nM
- GI50 [15]: 2 nM
- inhibition [1]: 99%
- IC50 [2]: 3430 nM
